Experimental data from ChEMBL document CHEMBL1144781, “Identification of promiscuous small molecule activators in high-throughput enzyme activation screens” (J Med Chem, 2008).
Active and inactive are the calls of the source. No cut-off for these calls is given here.

How the values were obtained:
[1] = target: T1, Caspase-3 (Homo sapiens) (UniProt P42574); assay: Activation of caspase 3 after 30 mins
T1 sequence (whole entry): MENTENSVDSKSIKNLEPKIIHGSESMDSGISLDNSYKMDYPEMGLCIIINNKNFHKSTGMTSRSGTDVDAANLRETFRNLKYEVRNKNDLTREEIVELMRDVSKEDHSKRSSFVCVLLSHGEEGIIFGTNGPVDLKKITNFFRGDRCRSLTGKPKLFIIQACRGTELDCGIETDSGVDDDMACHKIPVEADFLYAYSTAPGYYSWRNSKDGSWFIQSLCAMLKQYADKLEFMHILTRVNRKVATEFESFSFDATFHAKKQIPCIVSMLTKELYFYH

[2] = target: T2, Caspase-2 (Homo sapiens, UniProt P42575); assay: Activation of procaspase 2 after 24 hrs
T2 sequence (P42575 whole entry): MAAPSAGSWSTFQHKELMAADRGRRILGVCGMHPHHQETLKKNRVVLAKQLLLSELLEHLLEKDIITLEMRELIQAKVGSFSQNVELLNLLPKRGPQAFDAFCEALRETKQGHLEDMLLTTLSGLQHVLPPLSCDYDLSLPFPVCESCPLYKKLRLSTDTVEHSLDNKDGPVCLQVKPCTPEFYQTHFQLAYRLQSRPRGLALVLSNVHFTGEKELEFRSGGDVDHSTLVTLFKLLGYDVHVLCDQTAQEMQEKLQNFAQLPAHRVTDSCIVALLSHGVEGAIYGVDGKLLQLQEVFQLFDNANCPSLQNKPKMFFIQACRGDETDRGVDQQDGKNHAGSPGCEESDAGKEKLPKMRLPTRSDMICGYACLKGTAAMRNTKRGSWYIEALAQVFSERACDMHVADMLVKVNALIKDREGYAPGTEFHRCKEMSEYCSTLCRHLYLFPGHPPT

[3] = target: T3, Caspase-2 (Homo sapiens) (UniProt P42575); assay: Increase in procaspase 2 activity after 16 hrs in presence of surfactant CHAPS
T3 sequence (whole entry): T2 sequence (P42575 whole entry)
In short: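 Procaspase-2 was incubated with compound for 16 h in buffer containing CHAPS. Activity was then read by adding Ac-VDVAD-pNA substrate and monitoring absorbance at 405 nm.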

[4] = target: T3, Caspase-2 (Homo sapiens); assay: Increase in procaspase 2 activity after 30 mins in presence of surfactant CHAPS
In short: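 Procaspase-2 was preincubated with compound for a short time (30 min) in CHAPS-containing buffer. Ac-VDVAD-pNA cleavage was then followed by absorbance at 405 nm.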

[5] = Activation of alkaline phosphatase after 30 mins
[6] = Activation of procaspase 2 in presence of BSA

Compound	Activity [1]	EC50 [2] [µM]	also measured
CC1CCCN(CC(O)COc2ccc(C34CC5CC(CC(C5)C3)C4)cc2)C1 (stereo unspecified)	Active	25	
CCCCCCCCCCCCCCCC[n+]1ccccc1		21	
Cc1cc(NNC(=O)C(c2ccccc2)c2ccccc2)c2ccc(C)c(C)c2n1		50	
CN(C)CCNC(=O)COc1ccc(C23CC4CC(CC(C4)C2)C3)cc1	Active	25	Activity [3]: Active; Activity [4]: inactive
CCCCCCCCCCNC(=O)CCC		66	
NCCCNCCNCCCN	Active	50	Activity [5]: Active
NCCCNCCCCNCCCN [SPERMINE]	Active	8.5	
C[C@@H](CCC(=O)NCCC[N+](C)(C)CCCS(=O)(=O)[O-])[C@H]1CC[C@H]2[C@@H]3[C@H](O)C[C@@H]4C[C@H](O)CC[C@]4(C)[C@H]3C[C@H](O)[C@]12C	Active		Activity [6]: inactive
